Test results as given in ChEMBL document CHEMBL3585287, “1-Benzyl-4-phenyl-1H-1,2,3-triazoles improve the transcriptional functions of estrogen-related receptor γ and promote the browning of white adipose” (Bioorg Med Chem, 2015).
pKd: −log10 of the molar value. Each block holds one molecule with its values, some of them ahead of it. Calls of active or inactive are those of the source. The calls are words filed in the database; no cut-off is given here.

Key:
[1] = molecular target: T1, Estrogen-related receptor gamma (Homo sapiens) (UniProt P62508); experiment: Activation of GAL4-DBD-ERRgamma ligand binding domain (unknown origin) expressed in HEK293FT cells at 2 uM incubated for 24 hrs by mammalian two-hybrid reporter gene assay; type: cell-based
T1 sequence (whole entry): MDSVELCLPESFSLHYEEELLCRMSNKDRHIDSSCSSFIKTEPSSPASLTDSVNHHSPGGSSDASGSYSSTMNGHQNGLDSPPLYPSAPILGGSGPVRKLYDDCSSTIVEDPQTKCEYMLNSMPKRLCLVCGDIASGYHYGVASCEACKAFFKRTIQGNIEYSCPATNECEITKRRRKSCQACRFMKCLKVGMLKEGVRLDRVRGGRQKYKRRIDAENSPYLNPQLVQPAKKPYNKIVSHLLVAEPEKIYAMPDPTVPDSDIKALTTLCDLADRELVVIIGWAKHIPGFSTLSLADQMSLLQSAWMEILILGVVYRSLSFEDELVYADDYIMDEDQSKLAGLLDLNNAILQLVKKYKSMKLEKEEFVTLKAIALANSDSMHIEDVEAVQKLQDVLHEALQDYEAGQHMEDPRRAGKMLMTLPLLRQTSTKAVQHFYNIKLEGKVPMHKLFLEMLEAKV
In short: (§1)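 293FT cells (DMEM, 10% FBS) were seeded at 10,000 cells/well and transfected 18-24 h later with GAL4-DBD-ERRγ-LBD (0.5 ng), pcDNA-PGC-1α (0.5 ng), pFR reporter (25 ng) and pRLTK renilla (3 ng). After 6 h, compound was added at 2 μM for 24 h. Dual luciferase readout, firefly/renilla ratio taken as RLU. Run in triplicate, ≥3 independent experiments.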

[2] = molecular target: T2, Estrogen-related receptor gamma (Mus musculus) (UniProt P62509); experiment: Increase in ERRgamma mediated transcriptional activity in primary mouse embryonic fibroblasts assessed as increase in ERRalpha mRNA levels at 1 uM by quantitative real time PCR assay
T2 sequence (whole entry): T1 sequence (whole entry)
In short: (§2)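 MEFs were grown to confluence and held 2 days, then differentiated from day 0 with 5 μg/mL insulin, 1 μM dexamethasone and 0.5 mM IBMX. From day 8, cells received compound in DMEM/10% FBS for 2 more days. Total RNA was extracted with Trizol and reverse transcribed; SYBR qPCR normalized to GAPDH. Mean ± SEM of three independent experiments.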

[3] = molecular target: T2, Estrogen-related receptor gamma (Mus musculus); experiment: Increase in ERRgamma mediated transcriptional activity in primary mouse embryonic fibroblasts assessed as increase in SHP mRNA levels at 1 uM by quantitative real time PCR assay; in short: as §2
[4] = molecular target: T2, Estrogen-related receptor gamma (Mus musculus); experiment: Increase in ERRgamma mediated transcriptional activity in primary mouse embryonic fibroblasts assessed as increase in ATP5b mRNA levels at 1 uM by quantitative real time PCR assay; in short: as §2
[5] = molecular target: T2, Estrogen-related receptor gamma (Mus musculus); experiment: Increase in ERRgamma mediated transcriptional activity in primary mouse embryonic fibroblasts assessed as increase in MCAD mRNA levels at 1 uM by quantitative real time PCR assay; in short: as §2
[6] = tested on: MEF; experiment: Induction of mitochondrial biogenesis in primary mouse embryonic fibroblasts assessed as increase in COX2 mRNA expression at 0.5 to 5 uM by quantitative real time PCR assay; type: functional, cell-based; in short: as §2
[7] = molecular target: T2, Estrogen-related receptor gamma (Mus musculus); experiment: Increase in ERRgamma mediated transcriptional activity in primary mouse embryonic fibroblasts assessed as increase in MCAD mRNA levels by quantitative real time PCR assay; in short: as §2
[8] = tested on: MEF; experiment: Induction of mitochondrial biogenesis in primary mouse embryonic fibroblasts assessed as increase in SDH protein expression at 0.5 to 5 uM by Western blot method; type: functional, cell-based
In short: (§3)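 Differentiated MEF adipocytes were treated with compound from day 8 for 2 days. Cells were lysed in RIPA buffer on ice; 40 μg protein was run on 12% SDS-PAGE and blotted to PVDF. Primary antibodies overnight at 4 °C (UCP1 1:1000, SDH 1:4000, MCAD 1:5000, ATP5b 1:1000, β-actin 1:2000), then HRP secondary for 4 h at 4 °C and ECL detection. Three independent experiments.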

[9] = molecular target: T1, Estrogen-related receptor gamma (Homo sapiens); experiment: Activation of GAL4-DBD-ERRgamma ligand binding domain (unknown origin) expressed in HEK293FT cells incubated for 24 hrs by mammalian two-hybrid reporter gene assay; type: cell-based; in short: as §1
[10] = tested on: Mus musculus; experiment: In vivo induction of white adipose browning in C57BL6 mouse subcutaneous white adipose tissue assessed as increase in UCP1 mRNA expression at 20 mg/kg/day, po by real-time PCR assay; type: functional, organism-based
In short: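 Male C57BL6 mice (8 weeks) on 60% fat diet received 20 mg/kg compound or vehicle (5% alcohol in PBS) daily by oral gavage for 4 weeks. Subcutaneous white adipose was collected and stored at -80 °C; RNA was analyzed by SYBR qPCR against GAPDH.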

[11] = tested on: MEF; experiment: Induction of mitochondrial biogenesis in primary mouse embryonic fibroblasts assessed as increase in CS mRNA expression at 0.5 to 5 uM by quantitative real time PCR assay; type: functional, cell-based; in short: as §2
[12] = tested on: MEF; experiment: In vitro induction of white adipose browning in primary mouse embryonic fibroblasts assessed as increase in Prdm16 mRNA expression at 0.5 to 5 uM by real-time PCR assay; type: functional, cell-based; in short: as §2
[13] = molecular target: T3, Estrogen-related receptor gamma (Homo sapiens, UniProt P62508); experiment: Binding affinity to ERRgamma (unknown origin) at 20 degC by isothermal titration calorimetry
T3 sequence (P62508 whole entry): T1 sequence (whole entry)

[14] = molecular target: T2, Estrogen-related receptor gamma (Mus musculus); experiment: Increase in ERRgamma mediated transcriptional activity in primary mouse embryonic fibroblasts assessed as increase in ATP5b mRNA levels by quantitative real time PCR assay; in short: as §2
[15] = tested on: MEF; experiment: Induction of mitochondrial biogenesis in primary mouse embryonic fibroblasts at 5 uM incubated for 2 days by electron microscopy; type: functional, cell-based
In short: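 On day 10, MEF-derived white adipocytes were fixed in 2.5% glutaraldehyde for 1 h, post-fixed in 1% osmic acid for 1 h, dehydrated in graded ethanol and embedded in epoxy. Ultrathin sections were stained with uranyl acetate and lead citrate and examined by transmission electron microscopy.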

[16] = tested on: MEF; experiment: Induction of mitochondrial biogenesis in primary mouse embryonic fibroblasts assessed as increase in PGC-1alpha mRNA expression at 0.5 to 5 uM by quantitative real time PCR assay; type: functional, cell-based; in short: as §2
[17] = tested on: Mus musculus; experiment: In vivo induction of white adipose browning in C57BL6 mouse interscapularbrown adipose tissue assessed as increase in UCP1 expression at 20 mg/kg/day, po by immunohistochemistry; type: functional, organism-based; conditions: in the assay text read “subcutaneous white adipose tissue” for “interscapularbrown adipose tissue”
In short: (§4)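 Male C57BL6 mice (8 weeks) on a high-fat diet (60% energy as fat) were gavaged daily for 4 weeks with 20 mg/kg compound or vehicle (5% alcohol in PBS). Adipose tissues were fixed overnight in 4% formaldehyde, paraffin-sectioned and immunostained for UCP1 (1:1000); UCP1-positive area was quantified. Two independent experiments.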

[18] = tested on: MEF; experiment: Induction of mitochondrial biogenesis in primary mouse embryonic fibroblasts assessed as increase in SDH mRNA expression at 0.5 to 5 uM by quantitative real time PCR assay; type: functional, cell-based; in short: as §2
[19] = tested on: Adipocyte; experiment: In vitro induction of white adipose browning in mouse white adipocytes differentiated from primary preadipocytes cells of subcutaneous adipose tissue assessed as increase in UCP1 mRNA expression at 1 and 5 uM by real-time PCR assay; type: functional, cell-based
In short: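 Subcutaneous fat preadipocytes were isolated by 0.1% collagenase I digestion (40 min, 37 °C), filtered and cultured. Differentiation used insulin (5 μg/mL), dexamethasone (1 μM) and IBMX (0.5 mM). From day 8, compound was given in DMEM/10% FBS for 2 days. UCP1 mRNA was measured by SYBR qPCR against GAPDH.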

[20] = tested on: MEF; experiment: In vitro induction of white adipose browning in primary mouse embryonic fibroblasts assessed as increase in UCP1 mRNA expression by real-time PCR assay; type: functional, cell-based; in short: as §2
[21] = molecular target: T2, Estrogen-related receptor gamma (Mus musculus); experiment: Increase in ERRgamma mediated transcriptional activity in primary mouse embryonic fibroblasts assessed as increase in ERRalpha mRNA levels by quantitative real time PCR assay; in short: as §2
[22] = tested on: MEF; experiment: In vitro induction of white adipose browning in primary mouse embryonic fibroblasts assessed as increase in UCP1 protein expression at 0.5 to 5 uM by Western blot method; type: functional, cell-based; in short: as §3
[23] = tested on: Mus musculus; experiment: In vivo induction of white adipose browning in C57BL6 mouse subcutaneous white adipose tissue assessed as increase in UCP1 positive stained area at 20 mg/kg/day, po by immunohistochemistry; type: functional, organism-based; in short: as §4
[24] = molecular target: T1, Estrogen-related receptor gamma (Homo sapiens); experiment: Binding affinity to ERRgamma (unknown origin) assessed as increase in protein melting temperature by CD spectroscopy
In short: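 Purified ERRγ protein was diluted to 0.2 mg/mL in phosphate buffer and incubated overnight with ligand (200 mM DMSO stock). CD ellipticity was read at 200–260 nm in a 1 mm quartz cuvette. Temperature was stepped 1 °C at a time from 30 to 60 °C to obtain Tm.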

[25] = tested on: MEF; experiment: Increase ERRgamma mRNA levels in primary mouse embryonic fibroblasts at 0.5 to 5 uM by quantitative real time PCR assay; type: functional, cell-based; in short: as §2
[26] = molecular target: T2, Estrogen-related receptor gamma (Mus musculus); experiment: Increase in ERRgamma mediated transcriptional activity in primary mouse embryonic fibroblasts assessed as increase in ATP5b protein levels at 0.5 to 5 uM by Western blotting method; in short: as §3
[27] = tested on: MEF; experiment: Induction of mitochondrial biogenesis in primary mouse embryonic fibroblasts assessed as increase in CPT1 mRNA expression at 0.5 to 5 uM by quantitative real time PCR assay; type: functional, cell-based; in short: as §2
[28] = molecular target: T2, Estrogen-related receptor gamma (Mus musculus); experiment: Increase in ERRgamma mediated transcriptional activity in primary mouse embryonic fibroblasts assessed as increase in SHP mRNA levels by quantitative real time PCR assay; in short: as §2
[29] = molecular target: T2, Estrogen-related receptor gamma (Mus musculus); experiment: Increase in ERRgamma mediated transcriptional activity in primary mouse embryonic fibroblasts assessed as increase in MCAD protein levels at 0.5 to 5 uM by Western blotting method; in short: as §3
[30] = tested on: MEF; experiment: In vitro induction of white adipose browning in primary mouse embryonic fibroblasts assessed as increase in UCP1 positive adipocytes by Immunofluorescence staining assay; type: functional, cell-based
In short: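 MEF-derived adipocytes on coverslips were treated from day 8 for 2 days. They were fixed in 4% formaldehyde, blocked in 5% BSA for 1 h, stained with rabbit anti-UCP1 (1:1000, 4 °C overnight) and then Alexa Fluor 647 secondary (1:200, 1 h), with DAPI nuclei. Imaged by fluorescence microscopy.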

fold change (FC) [1]: 1.31
Structure (SMILES): CC(C)c1ccc(Cn2cc(-c3ccccc3)nn2)cc1

fold change (FC) [1]: 2.4
Structure (SMILES): CC(C)c1ccccc1Cn1cc(-c2ccc(O)c(O)c2)nn1

Activity [2]: inactive
Activity [3]: inactive
Activity [4]: inactive
Activity [5]: inactive
fold change (FC) [1]: 1.1
Structure (SMILES): CC(C)c1ccc(Cn2cc(-c3ccccc3O)nn2)cc1

fold change (FC) [1]: 4.18
Structure (SMILES): CC(C)(C)c1ccc(Cn2cc(-c3ccc(O)c(O)c3)nn2)cc1

fold change (FC) [1]: 1.43
Structure (SMILES): Oc1ccc(-c2cn(Cc3ccccc3)nn2)cc1O

fold change (FC) [1]: 2.21
Structure (SMILES): CC(C)c1ccc(Cn2cc(-c3cccc(O)c3)nn2)cc1

fold change (FC) [1]: 3.32
Structure (SMILES): CC(C)c1cccc(Cn2cc(-c3ccc(O)c(O)c3)nn2)c1

Activity [7]: Dose-dependent effect
Activity [9]: Dose-dependent effect
pKd [13]: 4.34
Activity [14]: Dose-dependent effect
fold change (FC) [1]: 4.98
Activity [21]: Dose-dependent effect
ΔTm [24]: 0.7 °C
Activity [26]: Active
Activity [28]: Dose-dependent effect
Activity [29]: Active
Structure (SMILES): CC(C)c1ccc(Cn2cc(-c3ccc(O)c(O)c3)nn2)cc1
Activity [6]: Active
Activity [8]: Active
Activity [10]: Active
Activity [11]: Active
Activity [12]: Active
Activity [15]: Active
Activity [16]: Active
Activity [17]: Active
Activity [18]: Active
Activity [19]: Active
Activity [20]: Dose-dependent effect
Activity [22]: Active
Activity [23]: Active
Activity [25]: Active
Activity [27]: Active
Activity [30]: Active

fold change (FC) [1]: 1.69
Structure (SMILES): CC(C)c1ccc(Cn2cc(-c3ccc(O)cc3)nn2)cc1

fold change (FC) [1]: 2.56
Structure (SMILES): Oc1ccc(-c2cn(Cc3ccc(-c4ccccc4)cc3)nn2)cc1O

fold change (FC) [1]: 1.85
Structure (SMILES): CC(C)c1ccc(/C=N/NC(=O)c2ccc(O)cc2)cc1

fold change (FC) [1]: 2.9
Structure (SMILES): Cc1ccc(Cn2cc(-c3ccc(O)c(O)c3)nn2)cc1
